# Assay results from the RNAGym collection of RNA variant scans (doi:10.1002/anie.201605470).
# B1: Osa-1-4 twister ribozyme (parent)
# chain: CCGCCUAACACUGCCAAUGCCGGUCCCAAGCCCGGAUAAAAGUGGAGGGGGCGG
# Variants of: B1
# Experiment: self-cleavage, relative activity (ratio to wild type); higher = more cleavage; co-transcriptional
# Outline: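 A DNA template encoding a 54-nucleotide twister ribozyme from Oryza sativa was made so that each of the 48 positions downstream of the cleavage site carried 97 % wild-type base and 1 % of each other base. Transcription in vitro ran for 2 h at 37 °C, during which the ribozyme could cleave itself. Reverse transcription used a template-switching oligonucleotide, and the products were PCR-amplified and deep-sequenced. Each read was scored as cleaved or uncleaved by whether upstream sequence was present, and relative activity is the fraction cleaved normalised to wild type.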
row,Variant,self-cleavage
1,A16G U24G,0.04
2,A16G U24A,0.48
3,A16G U24C,0.58
4,A16U A17U,1.01
5,A16U A17C,0.94
6,A16U A17G,0.96
7,A17C,0.76
8,A17G,0.97
9,A17C G23U,0.04
10,A17C G23C,0.03
11,A17C G23A,0.07
12,A17C G49A,0.05
13,A17C G49C,0.04
14,A17C G49U,0.05
15,A17C G42U,0.57
16,A17C G42C,0.21
17,A17C G42A,0.5
18,A17C G35U,0.6
19,A17C G35A,0.6
20,A17C G35C,0.45
21,A16U G19U,0.26
22,A16U G19C,0.09
23,A16U G19A,0.89
24,A17C A46C,0.05

row,Variant,self-cleavage
1,A17C A46U,0.05
2,A17C A46G,0.05
3,A16U G48U,0.06
4,A16U G48A,0.08
5,A16U G48C,0.07
6,A16U C31G,0.07
7,A16U C31U,0.74
8,A16U C31A,0.03
9,A16U C27G,0.06
10,A16U C27A,0.2
11,A16U C27U,0.17
12,A16U C14G,0.11
13,A16U C14A,0.05
14,A16U C14U,0.3
15,A16U A38C,1
16,A16U A38U,1.05
17,A16U A38G,0.94
18,A17C A36C,0.21
19,A17C A36G,0.75
20,A17C A36U,0.66
21,A17C G22C,0.05
22,A17C G22U,0.06
23,A17C G22A,0.21
24,A16U G45A,0.36

row,Variant,self-cleavage
1,A16U G45U,0.1
2,A16U G45C,0.04
3,A16G U12G,0.55
4,A16G U12A,0.97
5,A16G U12C,0.53
6,A17C C15A,0.7
7,A17C C15G,0.64
8,A17C C15U,0.77
9,A17G A40G,0.89
10,A17G A40C,0.09
11,A17G A40U,0.83
12,A16U G51C,0.16
13,A16U G51U,0.39
14,A16U G51A,0.64
15,A16U G49U,0.11
16,A16U G49A,0.11
17,A16U G49C,0.06
18,A17C G53U,0.36
19,A17C G53C,0.1
20,A17C G53A,0.86
21,A16U,0.97
22,A17C U43G,0.26
23,A17C U43C,0.58
24,A17C U43A,0.64

row,Variant,self-cleavage
1,A17C G50U,0.86
2,A17C G50A,0.51
3,A17C G50C,0.9
4,A16U A40G,0.38
5,A16U A40U,0.55
6,A16U A40C,0.07
7,A16U G34U,0.67
8,A16U G34C,0.51
9,A16U G34A,0.73
10,A17G A38C,0.96
11,A17G A38U,0.97
12,A17G A38G,0.99
13,A16U C20G,0.15
14,A16U C20U,0.89
15,A16U C20A,0.69
16,A16G G54A,0.98
17,A16G G54U,0.93
18,A16G G54C,0.99
19,A17G A8C,0.12
20,A17G A8G,0.63
21,A17G A8U,0.49
22,A17C G13C,0.04
23,A17C G13A,0.04
24,A17C G13U,0.02

row,Variant,self-cleavage
1,A17C A40C,0.06
2,A17C A40U,0.16
3,A17C A40G,0.28
4,A17C C26G,0.07
5,A17C C26U,0.19
6,A17C C26A,0.03
7,A16U C11U,0.8
8,A16U C11A,0.64
9,A16U C11G,0.55
10,A16U G22C,0.11
11,A16U G22A,0.99
12,A16U G22U,0.84
13,A17C G48A,0.05
14,A17C G48C,0.03
15,A17C G48U,0.03
16,A17C C14A,0.1
17,A17C C14U,0.64
18,A17C C14G,0.25
19,A16U G53C,0.1
20,A16U G53A,0.85
21,A16U G53U,0.4
22,A16U G13A,0.09
23,A16U G13C,0.02
24,A16U G13U,0.02

row,Variant,self-cleavage
1,A16G G51C,0.22
2,A16G G51U,0.46
3,A16G G51A,0.82
4,A16U C15G,0.31
5,A16U C15A,0.35
6,A16U C15U,0.18
7,A16U A41G,0.36
8,A16U A41U,0.97
9,A16U A41C,0.93
10,A16U G30A,0.03
11,A16U G30C,0.04
12,A16U G30U,0.03
13,A17C A29C,0.03
14,A17C A29U,0.04
15,A17C A29G,0.05
16,A17C A41U,0.81
17,A17C A41G,0.68
18,A17C A41C,0.68
19,A17C C31G,0.05
20,A17C C31U,0.16
21,A17C C31A,0.03
22,A16G U18G,0.83
23,A16G U18C,0.97
24,A16G U18A,0.92

row,Variant,self-cleavage
1,A17C U24G,0.02
2,A17C U24A,0.03
3,A17C U24C,0.05
4,A16U C33U,0.71
5,A16U C33A,0.11
6,A16U C33G,0.04
7,A17C C25A,0.04
8,A17C C25G,0.03
9,A17C C25U,0.18
10,A17G A28U,0.87
11,A17G A28G,0.42
12,A17G A28C,0.93
13,A17C A7G,0.1
14,A17C A7U,0.06
15,A17C A7C,0.08
16,A17G A46C,0.1
17,A17G A46G,0.07
18,A17G A46U,0.09
19,A17C G34U,0.26
20,A17C G34A,0.34
21,A17C G34C,0.14
22,A16U G54A,0.93
23,A16U G54U,0.94
24,A16U G54C,0.88

row,Variant,self-cleavage
1,A16G U43G,0.62
2,A16G U43A,0.89
3,A16G U43C,0.53
4,A16U A7C,0.04
5,A16U A7U,0.06
6,A16U A7G,0.27
7,A16U G44C,0.91
8,A16U G44U,0.92
9,A16U G44A,0.94
10,A16U A29G,0.18
11,A16U A29U,0.11
12,A16U A29C,0.04
13,A17C G19C,0.04
14,A17C G19A,0.06
15,A17C G19U,0.04
16,A17C G54U,0.91
17,A17C G54C,0.87
18,A17C G54A,0.9
19,A16U C32G,0.11
20,A16U C32A,0.08
21,A16U C32U,0.13
22,A16U C25U,0.84
23,A16U C25G,0.08
24,A16U C25A,0.11

row,Variant,self-cleavage
1,A17C C20U,0.78
2,A17C C20A,0.58
3,A17C C20G,0.1
4,A17C C9U,0.1
5,A17C C9G,0.12
6,A17C C9A,0.08
7,A17C G45C,0.05
8,A17C G45A,0.24
9,A17C G45U,0.14
10,A17C C27U,0.06
11,A17C C27A,0.06
12,A17C C27G,0.03
13,A16U A8U,0.35
14,A16U A8C,0.06
15,A16U A8G,0.62
16,A16U G47C,0.08
17,A16U G47A,0.24
18,A16U G47U,0.2
19,A17C A38U,0.66
20,A17C A38G,0.78
21,A17C A38C,0.71
22,A17C A8C,0.08
23,A17C A8U,0.06
24,A17C A8G,0.12

row,Variant,self-cleavage
1,A16U C26U,0.9
2,A16U C26A,0.03
3,A16U C26G,0.11
4,A17G A29U,0.27
5,A17G A29G,0.35
6,A17G A29C,0.07
7,A17G C9A,0.33
8,A17G C9G,0.78
9,A17G C9U,0.47
10,A16U G23A,0.49
11,A16U G23U,0.09
12,A16U G23C,0.06
13,A16U U24G,0.02
14,A16U U24C,0.29
15,A16U U24A,0.15
16,A16U C52A,0.97
17,A16U C52G,0.92
18,A16U C52U,0.92
19,A17C C52A,0.87
20,A17C C52U,0.78
21,A17C C52G,0.9
22,A17C C11U,0.14
23,A17C C11A,0.06
24,A17C C11G,0.05

row,Variant,self-cleavage
1,A16U A39G,0.4
2,A16U A39C,0.93
3,A16U A39U,0.87
4,A17C G47C,0.05
5,A17C G47U,0.09
6,A17C G47A,0.07
7,A17C G30A,0.04
8,A17C G30U,0.03
9,A17C G30C,0.03
10,A16U G42U,0.73
11,A16U G42A,0.8
12,A16U G42C,0.33
13,A17C G51U,0.22
14,A17C G51C,0.13
15,A17C G51A,0.32
16,A16G G53A,0.91
17,A16G G53U,0.71
18,A16G G53C,0.16
19,A16U G35A,0.76
20,A16U G35U,0.82
21,A16U G35C,0.17
22,A17C C21A,0.15
23,A17C C21G,0.05
24,A17C C21U,0.69

row,Variant,self-cleavage
1,A16U U12C,0.47
2,A16U U12A,0.92
3,A16U U12G,0.16
4,A16U A46G,0.05
5,A16U A46C,0.07
6,A16U A46U,0.05
7,A17G C11A,0.5
8,A16U U37G,1
9,A16U U37A,0.83
10,A16U U37C,1.06
11,A17C U37A,0.41
12,A17C U37G,0.81
13,A17C U37C,0.85
14,A17C C33A,0.05
15,A17C C33G,0.04
16,A17C C33U,0.16
17,A17G A41G,0.94
18,A17G A41U,0.94
19,A17G A41C,0.9
20,A17G A39U,0.95
21,A17G A39G,0.94
22,A17G A39C,0.91
23,A17C G44C,0.72
24,A17C G44A,0.81

row,Variant,self-cleavage
1,A17C G44U,0.7
2,A17C C32G,0.08
3,A17C C32U,0.05
4,A17C C32A,0.06
5,A16U C9U,0.62
6,A16U C9G,0.91
7,A16U C9A,0.42
8,A17C U18G,0.79
9,A17C U18A,0.78
10,A17C U18C,0.57
11,A17C U12A,0.15
12,A17C U12C,0.08
13,A17C U12G,0.18
14,A16U G50A,0.67
15,A16U G50U,0.94
16,A16U G50C,0.95
17,A16G U37G,1.02
18,A16G U37A,0.87
19,A16G U37C,1.03
20,A16U C21A,0.66
21,A16U C21G,0.05
22,A16U C21U,0.95
23,A16U U43G,0.33
24,A16U U43A,0.85

row,Variant,self-cleavage
1,A16U U43C,0.36
2,A17G A36G,0.99
3,A17G A36C,0.82
4,A17G A36U,1.01
5,A17C A28G,0.05
6,A17C A28C,0.6
7,A17C A28U,0.29
8,A17G A7G,0.49
9,A17G A7U,0.1
10,A17G A7C,0.08
11,A17C A39U,0.73
12,A17C A39C,0.52
13,A17C A39G,0.86
14,A16U A28U,0.87
15,A16U A28G,0.24
16,A16U A28C,0.91
17,A16U A36U,1.01
18,A16U A36G,0.97
19,A16U A36C,0.6
20,A16U U18A,0.89
21,A16U U18C,0.87
22,A16U U18G,0.66
